Screens from PubChem.
Scp-1 inhibitor: inhibitors of human Scp-1 phosphatase; Q9GZU7; 340,000 tested, 0.88% active; inhibition, % at 20 µM; AID 493091; Recombinant Scp1, phosphopeptide, malachite green phosphate absorbance;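 active = inhibition above about 50% at 20 µM, limit read from the data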
Target sequence (Q9GZU7 76-261 limits assumed): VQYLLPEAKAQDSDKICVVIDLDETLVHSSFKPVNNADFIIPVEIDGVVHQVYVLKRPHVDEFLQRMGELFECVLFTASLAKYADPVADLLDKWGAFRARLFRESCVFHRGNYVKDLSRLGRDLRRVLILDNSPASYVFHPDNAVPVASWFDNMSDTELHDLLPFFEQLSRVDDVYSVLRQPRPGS
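Material – SCP-1 phosphatase catalytic domain, residues 76-261 · Buffer or medium – Acidic Tris acetate buffer with magnesium and detergent · Also added – Phospho 17-mer peptide substrate · Compound – single 20 µM dose, 1% DMSO · Times – 45 min room-temperature reaction, 5 min colour, 30 min stabiliser · Technique – Phosphate-binding colour reagent, absorbance read at 630 nm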
SUMO1 PPI mod: SUMO1-SIM interaction modulation; 360,000 tested, 0.33% active; SUMO1 binding to a labelled peptide, TR-FRET, 1 h; P63165; inhibition, % at 20 µM; AID 602429; in the data active = inhibition above about 37%
Target sequence (P63165 whole entry, looked up): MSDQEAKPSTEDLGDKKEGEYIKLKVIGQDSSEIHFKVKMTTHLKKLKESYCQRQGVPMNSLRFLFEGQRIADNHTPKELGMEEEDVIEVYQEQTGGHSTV
GRK2 aptamer HTS: human GRK2 inhibition via aptamer displacement. inhibition of aptamer binding, % at 10 µM. 330,000 tested, 0.59% active. bead flow cytometry, FAM-aptamer displacement from GRK2. P25098;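 active = inhibition of aptamer binding above 40%, roughly 3 SD of noise, on plates passing a quality check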;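 also: median bead fluorescence of bound FAM aptamer so fluorescent compounds give negative values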
DNMT1 inh: blocks human DNA methyltransferase DNMT1 | P26358 | DNMT1 molecular beacon, Hinp1I cleavage, fluorescence | inhibition (reported as % activation of signal), % at 10 µM | 360,000 tested, 0.83% active; in the data active = inhibition above about 50%
LMPTP inh: blocks human LMPTP phosphatase; P24666; 360,000 tested, 0.22% active; recombinant LMPTP-A, OMFP fluorogenic substrate, fluorescence intensity; inhibition, % at 20 µM;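 active = compounds that cut the enzyme signal by at least half of the control window in the single-dose screen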
Target sequence (P24666 whole entry, looked up): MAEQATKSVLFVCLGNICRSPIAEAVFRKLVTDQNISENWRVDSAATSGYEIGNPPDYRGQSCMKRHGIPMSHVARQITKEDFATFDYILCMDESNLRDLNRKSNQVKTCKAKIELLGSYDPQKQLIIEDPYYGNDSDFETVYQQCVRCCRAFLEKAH
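Assay system: LMPTP-A enzyme. Input: 0.625 nM LMPTP-A final. Probe or stimulus: 400 µM OMFP. Compound dosing: single 20 µM dose. Schedule: 50 min dark incubation at room temperature. Detection: fluorescence intensity of OMFP turnover product. Read-out: percent inhibition versus substrate-only and uninhibited controls. Benchmarks: no-enzyme low control, uninhibited high control.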
STEP block: STEP (human) phosphatase inhibition; P54829; recombinant STEP, OMFP fluorogenic substrate, fluorescence; inhibition, % at 20 µM; 360,000 tested, 0.25% active; AID 588621;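 active = inhibition at 20 µM, scaled per plate between control wells, above about 37%, limit read from the data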
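Material: STEP (striatal-enriched tyrosine phosphatase) enzyme, cell-free | Medium: 50 mM Bis-Tris pH 6.0 with 2.5 mM DTT and 0.005% Tween 20 | Read-out: Percent inhibition scaled to no-enzyme and uninhibited-enzyme controls, plate-pattern corrected | Signal: Fluorescence read at 480 nm ex / 540 nm em | Times: 20 min reaction, room temperature, in the dark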
GRK2 CP1: confirmation of human GRK2 inhibitors displacing RNA aptamer; AID 504451; bead-bound GRK2, FAM-aptamer displacement, flow cytometry; aptamer displacement, % at 10 µM; shares compounds with GRK2 aptamer HTS; 2,000 tested, 4% active;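 active = aptamer displacement above 40%, near three times the noise of non-fluorescent compounds, on plates passing quality checks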;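 also: negative values mostly reflect intrinsic compound fluorescence rather than true enhancement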
Aptamer quench: fluorescent aptamer quenching in GRK2 counter-screen dose response; shares compounds with GRK2 aptamer HTS; Fluorescent RNA aptamer beads, flow cytometry; stronger effect = higher value; fluorescence change (kMESF span), kMESF (concentration not given with the values); 110 tested, under 10 active; AID 504521;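 active = compounds whose bead fluorescence drops by more than 37 kMESF across the dose range, marking them as dye quenchers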
FAM quench CP1: counter-screen for GRK2 aptamer inhibitors: fluorescent aptamer quenchers. shares compounds with GRK2 aptamer HTS. Carboxyfluorescein RNA aptamer on beads, flow cytometry quenching; stronger effect = lower value. fluorescence response (% of DMSO), % at 10 µM. 2,000 tested, under 10 active. AID 504580;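 active = compounds that quench the bead-bound fluorescent RNA probe, cutting fluorescence to under half of the solvent control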;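 also: counterscreen run without GRK2 so only probe quenching by compound is measured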
Hits are given with their value. Sampled rows, rich in hits. Any-hit rate of the full collection: about 2.1%.

COc1ccc(-n2nc(C(=O)NCC(=O)NCCN(C)C)c3ccccc3c2=O)cc1 was read as Scp-1 inhibitor inactive, SUMO1 PPI mod inactive, GRK2 aptamer HTS inactive, DNMT1 inh inactive, LMPTP inh inactive, STEP block inactive, GRK2 CP1 inactive and FAM quench CP1 inactive.
O=C(NNS(=O)(=O)c1ccccc1[N+](=O)[O-])c1cccc([N+](=O)[O-])c1 was read as Scp-1 inhibitor inactive, SUMO1 PPI mod inactive, GRK2 aptamer HTS inactive, DNMT1 inh inactive, LMPTP inh inactive and STEP block inactive.
Screening CC(C)Cc1cc(C(C)(C)C)ccc1OC(=S)N(C)C returned Scp-1 inhibitor inactive, SUMO1 PPI mod inactive, GRK2 aptamer HTS inactive, DNMT1 inh inactive, LMPTP inh inactive and STEP block inactive.
`CCOc1cccc(/C(O)=C2/C(=O)C(=O)N(CCOC)C2c2ccco2)c1` (stereo not given) gave Scp-1 inhibitor inactive, SUMO1 PPI mod inactive, GRK2 aptamer HTS 47, DNMT1 inh inactive, LMPTP inh inactive, STEP block inactive, GRK2 CP1 inactive and FAM quench CP1 inactive.
For COC(=O)c1cc2c(ccn2-c2ccc(F)cc2)n1C(C)C the results were Scp-1 inhibitor inactive, SUMO1 PPI mod inactive, GRK2 aptamer HTS 67, DNMT1 inh inactive, LMPTP inh inactive, STEP block inactive, GRK2 CP1 inactive and FAM quench CP1 inactive.
For CCc1nc2cc(NC(=O)C3(C)CCCN(C(C)=O)C3)ccc2o1 (stereo not given) the results were SUMO1 PPI mod inactive, DNMT1 inh inactive, LMPTP inh inactive and STEP block inactive.
Screening Cc1cccc(C)c1NC(=O)CCS(=O)(=O)c1ccc(Br)cc1 returned Scp-1 inhibitor inactive, SUMO1 PPI mod inactive, GRK2 aptamer HTS inactive, DNMT1 inh inactive, LMPTP inh inactive and STEP block inactive.
CCCn1cnc2cc(NCc3ccc(Br)cc3)ccc21 was read as Scp-1 inhibitor inactive, SUMO1 PPI mod inactive, GRK2 aptamer HTS inactive, DNMT1 inh inactive, LMPTP inh inactive, STEP block inactive, GRK2 CP1 inactive and FAM quench CP1 inactive.
Screening Cc1ccc(/C=C2/C(=N)N3N=C(CC(=O)N4CCCC4)SC3=NC2=O)o1 returned Scp-1 inhibitor inactive, SUMO1 PPI mod inactive, GRK2 aptamer HTS inactive, DNMT1 inh inactive, LMPTP inh inactive, STEP block inactive, GRK2 CP1 inactive and FAM quench CP1 inactive.
`O=C(Nc1ccccc1C(=O)O)/C(=C/c1ccc([N+](=O)[O-])cc1)NC(=O)c1ccc(Br)o1` gave Scp-1 inhibitor inactive, SUMO1 PPI mod inactive, GRK2 aptamer HTS 80, DNMT1 inh inactive, LMPTP inh inactive, STEP block inactive, GRK2 CP1 inactive and FAM quench CP1 inactive.
For C=CCC[C@H](Cc1ccc(F)cc1)C(=O)OC[C@@H](Cc1c[nH]c2ccccc12)NC(=O)[C@@H](CC=C)CC(=O)N[C@@H](CO)Cc1ccccc1 the results were Scp-1 inhibitor inactive, SUMO1 PPI mod inactive, GRK2 aptamer HTS inactive, DNMT1 inh inactive, LMPTP inh inactive and STEP block inactive.
For CCN1/C(=C/C(C)=C/c2sc3ccccc3[n+]2CC)Sc2ccccc21 the results were Scp-1 inhibitor inactive, SUMO1 PPI mod inactive, GRK2 aptamer HTS 100, DNMT1 inh inactive, LMPTP inh 74, STEP block inactive, GRK2 CP1 99, Aptamer quench inactive and FAM quench CP1 inactive.
COc1cc(OC)c(NC(=O)CN(C)S(=O)(=O)c2ccc(-c3ccc(=O)[nH]n3)s2)cc1Cl was read as Scp-1 inhibitor inactive, SUMO1 PPI mod inactive, GRK2 aptamer HTS inactive, DNMT1 inh inactive, LMPTP inh inactive and STEP block inactive.
`CNC(=O)c1ccc(NC(=O)CC23CC4CC(CC(C4)C2)C3)cc1` gave Scp-1 inhibitor inactive, SUMO1 PPI mod inactive, GRK2 aptamer HTS inactive, DNMT1 inh inactive, LMPTP inh inactive and STEP block inactive.
